# Measurements taken from article PMC11740227 (FASEB journal : official publication of the Federation of …, 2023).
# What was measured:
# Molt4E6 cells [1] = experiment: Cell death by trypan blue exclusion in Molt4E6 cells; assay type: cell-based, human; conditions: for cell death: Molt4E6 cells, 24 h of treatment
# Molt4E6 cells [2] = experiment: Caspase activation by Western blot in Molt4E6 cells; assay type: cell-based, human; conditions: 6 h of treatment
# Jurkat cells = experiment: Cell death by trypan blue exclusion in Jurkat cells with Bak knockdown; assay type: cell-based, human; conditions: Jurkat sgRNA BakA and BakB vs control cells, 24 h of treatment
# [3] = Pharmacokinetics of PF543 in wildtype mice, IP dosing; assay type: in vivo, mouse; conditions: after IP administration in mice
# [4] = assay type: in vitro ADME; conditions: mouse
# WT mice [5] = experiment: Tolerability of IP dosing in the PK study; assay type: in vivo; conditions: 100 mg/kg IP
# S1P levels in blood = experiment: Blood sphingolipid analysis by LC MS/MS after PF543 administration; assay type: in vivo, mouse; conditions: 10 mg/kg of body weight, 2 h after IP injection, vs vehicle
# Trp53KO thymic lymphoma [6] = experiment: Thymic lymphoma growth in Trp53KO mice by ultrasound imaging; assay type: in vivo, mouse; conditions: 10 mg/kg BID IP for 10 days, compared to vehicle
# Trp53KO thymic lymphoma [7] = experiment: Cleaved caspase 3 immunohistochemistry of tumor tissue; assay type: in vivo, mouse; conditions: Trp53KO mice, day 10 after treatment initiation, compared to vehicle
# Procedure, shortened: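 Male Trp53KO mice with ultrasound-detected thymic lymphoma (100–150 mm3) received vehicle or test compound, 10 mg/kg IP twice daily (suspension in 1% HPMC/PBS), and tumors were taken at day 10. Sections were stained overnight at 4°C with anti-cleaved caspase-3 (1:200), then biotinylated anti-rabbit, DAB/H2O2 and hematoxylin counterstain. Positive cells counted in ten 20× fields per sample, expressed per mm2; three mice per condition.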
# [8] = tested on: mouse Trp53KO thymic lymphoma cells; experiment: Proliferation, viability and cell death of cultured thymic lymphoma cells; assay type: cell-based
# [9] = tested on: mouse Trp53KO thymic lymphoma cells; experiment: Sphingolipid levels in cultured cells by LC MS/MS; assay type: cell-based; conditions: PF543 0.5 μM
# [10] = tested on: lymphocytes isolated from WT thymus; experiment: Viability of WT lymphocytes; assay type: cell-based, mouse
# WT mice [11] = conditions: mouse, in vivo, ip, 10 mg/kg
compound,measurement,setting,value
"CCCCCCCCCCCCC/C=C/[C@@H](O)[C@@H](N)CO [Sph, sphingosine]",cell death,Molt4E6 cells [1],caused cell death
same,caspase activation,Molt4E6 cells [2],activation of caspases
same,Sph-induced cell death after knockdown of Bak,Jurkat cells,significantly protected
Cc1cc(CS(=O)(=O)c2ccccc2)cc(OCc2ccc(CN3CCC[C@@H]3CO)cc2)c1 [PF543],half-life (T1/2),[3],~ 4 h
same,plasma protein binding,[4],94 % bound
same,tolerability of IP dosing,WT mice [5],not tolerated
same,S1P levels in blood,S1P levels in blood,decreased
same,tumor growth (tumor size by ultrasound),Trp53KO thymic lymphoma [6],significant inhibition
same,number of cleaved caspase 3 positive cells in tumor samples,Trp53KO thymic lymphoma [7],significantly higher
same,proliferation over time,"[8]; PF543 0.5 μM, low-serum medium, counted every day for 4 days, CCK-8 at day 2",significantly decreased
same,cell death,[8]; Trp53KO thymic lymphoma cells treated with PF543,resulted in cell death
same,survival of cells in culture,[8]; mouse Trp53KO lymphoma cells,reduced survival
same,Sph levels in cells,[9],significantly increased
same,total Cer levels in cells,[9],significantly increased
same,cell viability over time,[10],did not affect cell viability
same,liver function (liver enzymes in blood),WT mice [11],did not significantly impact
same,number of total white cells and lymphocytes in blood,WT mice [11],no decrease
ZVAD,protection from PF543-induced cell death,"[8]; pan-caspase inhibitor with PF543, Trp53KO thymic lymphoma cells",partially protected
same,inhibition of Sph-induced cell death,"Molt4E6 cells [1]; ZVAD 40 μM pre-treatment 1 h, then 3 μM D-erythro-Sph, 24 h",significantly inhibited
CCCC[C@@H](C)[C@@H](OC(=O)C[C@@H](CC(=O)O)C(=O)O)[C@H](C[C@@H](C)C[C@H](O)CCCC[C@@H](O)C[C@H](O)[C@H](C)N)OC(=O)C[C@@H](CC(=O)O)C(=O)O [FB1],protection from Sph-induced cell death,"Molt4E6 cells [1]; FB1 25 μM pre-treatment 1 h, then 3 μM D-erythro-Sph, 24 h",did not protect
CCCCCCCCCCCCC/C=C/[C@H](O)[C@H](N)CO [L-erythro-Sph],cell death,Molt4E6 cells [1],did not induce cell death
same,caspase activation,Molt4E6 cells [2],did not induce cell death or caspase activation
